Results of several laboratories.
Each line is one published result; the experiments were not run side by side.
PDPK1: 3-phosphoinositide-dependent protein kinase 1 (PDPK1, Homo sapiens, UniProt O15530)
PRSS1: Serine protease 1 (PRSS1, Homo sapiens, UniProt P07477)

Structure (SMILES)	target	test	conditions	quantity	result
O=C(O)[C@H]1/C(=C/CO)O[C@@H]2CC(=O)N21	Carbapenem-hydrolyzing beta-lactamase KPC (KPC-2, Klebsiella pneumoniae, UniProt Q9F663)	enzyme activity, inhibitor, absorbance	pH 7, with preincubation	IC50	249 µM
CNC(=O)c1ccc(-c2cnn3ccc(C(=O)N(C)c4ccc(Cl)c(C(=O)O)c4)cc23)cc1	PDPK1	enzyme activity, inhibitor	–	IC50	> 30 µM
CCC(C(=O)Nc1cc(NC2CCNC2)ccc1C)n1cc(Br)cc2nc(SCc3ccc(F)cc3)nc1-2 (centres unmarked)	PRSS1	enzyme activity, inhibitor	–	IC50	> 100 µM
CC[C@H](C)[C@H](NC(=O)[C@H](CO)NC(=O)CNC(=O)[C@@H](NC(=O)[C@@H](NC(=O)[C@@H](NC(=O)CN)[C@@H](C)O)C(C)C)[C@@H](C)O)C(=O)N[C@@H](CC(C)C)C(=O)N[C@H](C(=O)N1CCC[C@H]1C(=O)N[C@H](C(=O)N[C@@H](CC(=O)O)C(=O)N[C@@H](Cc1ccc(O)cc1)C(=O)NCC(=O)N[C@H]1CSSC[C@@H](C(=O)N[C@@H](CO)C(=O)N[C@H](C(=O)N[C@@H](C)C(=O)N[C@@H](CCSC)C(=O)N[C@@H](Cc2ccc(O)cc2)C(=O)NCC(=O)NCC(=O)N[C@H](C(=O)N[C@H](C(=O)N[C@@H](CC(=O)O)C(=O)N2CCC[C@H]2C(=O)N[C@H](C(=O)N[C@@H](CCCNC(=N)N)C(=O)N[C@@H](Cc2ccccc2)C(=O)N2CCC[C@H]2C(=O)N[C@@H](CC(N)=O)C(=O)N[C@@H](C)C(=O)N[C@@H](Cc2c[nH]c3ccccc23)C(=O)N[C@@H](CCCNC(=N)N)C(=O)N[C@@H](CCC(=O)O)C(=O)N[C@@H](CC(C)C)C(=O)O)[C@@H](C)CC)[C@@H](C)CC)C(C)C)C(C)C)NC(=O)[C@H](CC(C)C)NC(=O)[C@H](Cc2ccccc2)NC(=O)[C@@H]2CCCN2C(=O)[C@H](CC(N)=O)NC(=O)[C@H](Cc2ccccc2)NC1=O)[C@@H](C)CC)[C@@H](C)O	Chymotrypsinogen A (Bos taurus, UniProt P00766)	enzyme activity, inhibitor, fluorescence	–	IC50	> 100 µM
CCC(C(=O)Nc1cc(NC2CCOCC2)ccc1C)n1cc(Br)cc2nc(SCc3ccc(F)cc3)nc1-2 (centres unmarked)	PRSS1	enzyme activity, inhibitor	–	IC50	> 100 µM
O=C(O)C(F)(F)C(F)(F)C(F)(F)C(F)(F)C(F)(F)C(F)(F)C(F)(F)F	Aldo-keto reductase family 1 member C1 (AKR1C1, Homo sapiens, UniProt Q04828)	enzyme activity, inhibitor	–	IC50	≥ 50 µM
C=CCc1ccc(OC)cc1	OR8H1 (Homo sapiens, UniProt Q8NGG4)	cAMP, agonist, luciferase	–	EC50	> 600 µM
COC(=O)c1cc(N(C)C(=O)c2ccn3ncc(-c4ccc(C(=O)O)cc4)c3c2)ccc1Cl	PDPK1	enzyme activity, inhibitor	–	IC50	> 30 µM
